Test results from publication PMC8341669 (RSC Chemical Biology, 2021).

Assay: CD spectrum / MD helical content of the peptide in the free state
Type: physicochemical
Conditions: CD in H2O at 200 μM and MD simulations
In short: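 Peptide dissolved in HPLC-grade water at 200 μM and CD spectra recorded on a spectropolarimeter. Free peptide in solution MD: steepest-descent minimisation, 1 ns NVT (300 K, V-rescale) and 1 ns NPT (1 bar, Parrinello–Rahman) equilibration with heavy-atom restraints stepped off, then four 200 ns NPT production runs per peptide; PME electrostatics, 10 Å van der Waals cut-off, LINCS constraints.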

Sequence: RIRREEYLKAIQ [Linear]
- α-helical content in the free state: lower α-helical content
